Data: ChEMBL document CHEMBL3414491, “Synthesis and antitumor activities evaluation of m-(4-morpholinoquinazolin-2-yl)benzamides in vitro and in vivo” (Eur J Med Chem, 2015)
Each block holds one molecule with its values, some of them ahead of it. Activity calls are given as the source filed them. No cut-off for these calls is given here.

Assays:
MCF7 = test: Antiproliferative activity against human MCF7 cells after 72 hrs by MTT assay; assay type: functional, cell-based; conditions: MCF7, 72 h
Method in brief: (§1)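 MTT: cells seeded at 1500–4000 per well, grown 24 h, then given serial dilutions (1% DMSO final) for 72 h at 37 °C. MTT was added for 4 h, formazan dissolved in DMSO and absorbance read at 490 nm. Three separate experiments in triplicate; IC50 is the concentration giving 50% cell death versus control.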

A549 = test: Antiproliferative activity against human A549 cells after 72 hrs by MTT assay; assay type: functional, cell-based; conditions: A549, 72 h; method in brief: as §1
[1] = Antiproliferative activity against human U87MG cells after 72 hrs by MTT assay; assay type: functional, cell-based, U-87MG ATCC; conditions: U-87 MG; method in brief: as §1
[2] = Antiproliferative activity against human HCT116 cells after 72 hrs by MTT assay; assay type: functional, cell-based; conditions: HCT-116, 72 h; method in brief: as §1
PI3K p110 beta/p85 alpha = PI3K p110 beta/p85 alpha (Homo sapiens, UniProt P42338); test: Inhibition of p110beta/p85alpha (unknown origin) using L-alpha-phosphatidylinositol incubated for 40 mins by ADP depletion detection based luciferase assay; assay type: protein-complex assay
Chain of PI3K p110 beta/p85 alpha (P27986 whole entry): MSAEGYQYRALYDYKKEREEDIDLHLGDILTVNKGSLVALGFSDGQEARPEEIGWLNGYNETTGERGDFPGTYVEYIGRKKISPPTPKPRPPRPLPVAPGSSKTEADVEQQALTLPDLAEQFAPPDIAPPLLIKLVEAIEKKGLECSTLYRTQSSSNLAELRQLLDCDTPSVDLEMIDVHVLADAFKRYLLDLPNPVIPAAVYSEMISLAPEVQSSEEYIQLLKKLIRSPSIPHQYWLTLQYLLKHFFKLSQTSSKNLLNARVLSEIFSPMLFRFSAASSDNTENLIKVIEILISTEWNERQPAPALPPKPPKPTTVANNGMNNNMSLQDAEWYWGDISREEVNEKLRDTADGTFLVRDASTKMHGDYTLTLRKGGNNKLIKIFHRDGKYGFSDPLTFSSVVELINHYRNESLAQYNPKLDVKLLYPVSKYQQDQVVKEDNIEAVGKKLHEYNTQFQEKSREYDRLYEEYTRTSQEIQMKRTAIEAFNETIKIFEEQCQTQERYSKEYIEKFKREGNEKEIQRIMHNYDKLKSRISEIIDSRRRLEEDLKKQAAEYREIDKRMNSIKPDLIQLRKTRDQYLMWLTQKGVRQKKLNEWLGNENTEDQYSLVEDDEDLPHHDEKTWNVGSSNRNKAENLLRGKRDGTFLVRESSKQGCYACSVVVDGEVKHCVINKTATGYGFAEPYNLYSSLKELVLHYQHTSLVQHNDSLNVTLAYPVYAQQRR
Chain of PI3K p110 beta/p85 alpha (P42338 whole entry): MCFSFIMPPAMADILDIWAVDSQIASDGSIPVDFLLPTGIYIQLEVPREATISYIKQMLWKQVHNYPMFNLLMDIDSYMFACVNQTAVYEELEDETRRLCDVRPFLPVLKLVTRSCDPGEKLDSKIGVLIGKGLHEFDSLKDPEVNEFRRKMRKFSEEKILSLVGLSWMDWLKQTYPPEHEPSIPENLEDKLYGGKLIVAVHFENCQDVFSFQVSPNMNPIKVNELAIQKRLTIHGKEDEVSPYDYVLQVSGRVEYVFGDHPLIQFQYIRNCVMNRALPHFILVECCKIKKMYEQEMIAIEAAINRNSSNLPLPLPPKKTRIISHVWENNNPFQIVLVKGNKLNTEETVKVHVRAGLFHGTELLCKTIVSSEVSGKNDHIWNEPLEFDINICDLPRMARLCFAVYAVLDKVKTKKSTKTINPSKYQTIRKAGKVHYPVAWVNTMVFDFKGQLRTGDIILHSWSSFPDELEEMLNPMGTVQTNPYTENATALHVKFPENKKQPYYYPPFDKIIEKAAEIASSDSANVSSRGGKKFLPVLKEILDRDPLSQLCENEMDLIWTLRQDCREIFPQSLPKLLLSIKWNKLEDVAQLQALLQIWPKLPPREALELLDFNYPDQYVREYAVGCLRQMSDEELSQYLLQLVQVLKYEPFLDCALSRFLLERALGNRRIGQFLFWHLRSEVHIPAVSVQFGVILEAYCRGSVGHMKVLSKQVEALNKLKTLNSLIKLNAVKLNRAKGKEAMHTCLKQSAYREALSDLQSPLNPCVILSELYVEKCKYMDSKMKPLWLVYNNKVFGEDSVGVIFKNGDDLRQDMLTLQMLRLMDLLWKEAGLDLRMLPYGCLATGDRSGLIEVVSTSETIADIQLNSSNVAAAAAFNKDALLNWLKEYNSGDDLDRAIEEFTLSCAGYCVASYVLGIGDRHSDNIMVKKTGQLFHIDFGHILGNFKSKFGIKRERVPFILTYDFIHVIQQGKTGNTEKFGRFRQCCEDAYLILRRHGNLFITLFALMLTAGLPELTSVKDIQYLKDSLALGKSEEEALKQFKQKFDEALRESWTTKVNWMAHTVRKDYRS

[3] = molecular target: PI3-kinase p110-delta/p85-alpha (Homo sapiens, UniProt O00329); test: Inhibition of p110delta/p85alpha (unknown origin) using L-alpha-phosphatidylinositol incubated for 40 mins by ADP depletion detection based luciferase assay; assay type: protein-complex assay
[4] = molecular target: PI3-kinase subunit gamma/Phosphoinositide 3-kinase regulatory subunit 5 (Homo sapiens, UniProt P48736); test: Inhibition of p110gamma/PIK3R5 (unknown origin) using L-alpha-phosphatidylinositol incubated for 40 mins by ADP depletion detection based luciferase assay; assay type: protein-complex assay
Chain of PI3-kinase subunit gamma/Phosphoinositide 3-kinase regulatory subunit 5 (P48736 whole entry): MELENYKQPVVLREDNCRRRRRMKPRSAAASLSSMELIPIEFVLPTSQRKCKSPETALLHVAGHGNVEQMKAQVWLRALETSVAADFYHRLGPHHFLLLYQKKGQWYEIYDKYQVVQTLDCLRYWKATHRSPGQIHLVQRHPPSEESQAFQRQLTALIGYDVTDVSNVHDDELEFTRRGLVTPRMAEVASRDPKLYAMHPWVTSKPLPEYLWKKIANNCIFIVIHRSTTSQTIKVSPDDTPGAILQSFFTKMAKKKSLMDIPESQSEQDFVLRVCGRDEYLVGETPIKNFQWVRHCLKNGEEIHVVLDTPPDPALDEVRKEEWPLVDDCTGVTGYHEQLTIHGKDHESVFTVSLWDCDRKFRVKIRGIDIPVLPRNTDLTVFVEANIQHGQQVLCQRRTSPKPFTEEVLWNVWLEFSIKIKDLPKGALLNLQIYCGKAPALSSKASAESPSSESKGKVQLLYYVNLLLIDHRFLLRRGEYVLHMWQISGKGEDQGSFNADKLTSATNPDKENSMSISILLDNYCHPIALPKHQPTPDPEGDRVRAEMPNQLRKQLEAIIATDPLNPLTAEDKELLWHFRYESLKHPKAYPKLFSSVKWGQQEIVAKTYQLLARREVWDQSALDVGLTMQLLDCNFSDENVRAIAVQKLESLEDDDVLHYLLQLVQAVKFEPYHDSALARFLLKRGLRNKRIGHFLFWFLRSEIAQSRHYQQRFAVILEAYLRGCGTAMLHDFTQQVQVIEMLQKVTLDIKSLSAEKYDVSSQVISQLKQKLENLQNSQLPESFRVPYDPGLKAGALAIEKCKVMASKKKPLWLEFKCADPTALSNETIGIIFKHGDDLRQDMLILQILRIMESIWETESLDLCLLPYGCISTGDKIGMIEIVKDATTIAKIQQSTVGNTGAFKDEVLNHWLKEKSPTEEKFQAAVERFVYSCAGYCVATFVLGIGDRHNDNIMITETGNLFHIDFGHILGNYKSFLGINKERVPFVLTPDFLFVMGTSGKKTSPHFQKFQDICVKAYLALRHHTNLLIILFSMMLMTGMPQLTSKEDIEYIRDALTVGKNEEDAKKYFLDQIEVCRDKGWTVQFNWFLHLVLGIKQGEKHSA
Chain of PI3-kinase subunit gamma/Phosphoinositide 3-kinase regulatory subunit 5 (Q8WYR1 whole entry, further chain): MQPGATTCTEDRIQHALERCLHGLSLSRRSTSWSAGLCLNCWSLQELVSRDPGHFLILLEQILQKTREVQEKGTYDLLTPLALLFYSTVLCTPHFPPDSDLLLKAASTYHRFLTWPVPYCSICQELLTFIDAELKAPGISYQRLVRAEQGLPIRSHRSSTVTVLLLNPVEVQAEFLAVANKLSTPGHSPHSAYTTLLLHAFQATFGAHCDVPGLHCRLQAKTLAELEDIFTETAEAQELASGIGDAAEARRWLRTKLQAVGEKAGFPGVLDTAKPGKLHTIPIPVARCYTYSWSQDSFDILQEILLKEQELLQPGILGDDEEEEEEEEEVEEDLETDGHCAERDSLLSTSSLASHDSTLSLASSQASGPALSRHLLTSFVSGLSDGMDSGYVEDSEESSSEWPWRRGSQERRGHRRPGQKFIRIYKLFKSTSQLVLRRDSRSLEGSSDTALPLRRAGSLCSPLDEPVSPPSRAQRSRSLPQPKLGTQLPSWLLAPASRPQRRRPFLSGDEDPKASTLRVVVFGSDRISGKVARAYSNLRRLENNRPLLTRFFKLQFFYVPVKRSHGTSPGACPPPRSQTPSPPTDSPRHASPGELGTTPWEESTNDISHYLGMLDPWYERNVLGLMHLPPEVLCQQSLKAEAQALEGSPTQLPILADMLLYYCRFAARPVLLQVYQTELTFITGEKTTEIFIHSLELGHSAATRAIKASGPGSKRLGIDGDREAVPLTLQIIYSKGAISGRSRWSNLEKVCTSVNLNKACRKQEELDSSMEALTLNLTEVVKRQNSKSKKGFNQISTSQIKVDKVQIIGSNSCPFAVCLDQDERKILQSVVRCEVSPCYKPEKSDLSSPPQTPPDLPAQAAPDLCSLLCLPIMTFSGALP

[5] = molecular target: PI3-kinase p110-alpha/p85-alpha (Homo sapiens, UniProt P42336); test: Inhibition of p110alpha/p85alpha (unknown origin) using L-alpha-phosphatidylinositol incubated for 40 mins by ADP depletion detection based luciferase assay; assay type: protein-complex assay
Chain of PI3-kinase p110-alpha/p85-alpha (P27986 whole entry): as the sequence (P27986 whole entry) above
Chain of PI3-kinase p110-alpha/p85-alpha (P42336 whole entry): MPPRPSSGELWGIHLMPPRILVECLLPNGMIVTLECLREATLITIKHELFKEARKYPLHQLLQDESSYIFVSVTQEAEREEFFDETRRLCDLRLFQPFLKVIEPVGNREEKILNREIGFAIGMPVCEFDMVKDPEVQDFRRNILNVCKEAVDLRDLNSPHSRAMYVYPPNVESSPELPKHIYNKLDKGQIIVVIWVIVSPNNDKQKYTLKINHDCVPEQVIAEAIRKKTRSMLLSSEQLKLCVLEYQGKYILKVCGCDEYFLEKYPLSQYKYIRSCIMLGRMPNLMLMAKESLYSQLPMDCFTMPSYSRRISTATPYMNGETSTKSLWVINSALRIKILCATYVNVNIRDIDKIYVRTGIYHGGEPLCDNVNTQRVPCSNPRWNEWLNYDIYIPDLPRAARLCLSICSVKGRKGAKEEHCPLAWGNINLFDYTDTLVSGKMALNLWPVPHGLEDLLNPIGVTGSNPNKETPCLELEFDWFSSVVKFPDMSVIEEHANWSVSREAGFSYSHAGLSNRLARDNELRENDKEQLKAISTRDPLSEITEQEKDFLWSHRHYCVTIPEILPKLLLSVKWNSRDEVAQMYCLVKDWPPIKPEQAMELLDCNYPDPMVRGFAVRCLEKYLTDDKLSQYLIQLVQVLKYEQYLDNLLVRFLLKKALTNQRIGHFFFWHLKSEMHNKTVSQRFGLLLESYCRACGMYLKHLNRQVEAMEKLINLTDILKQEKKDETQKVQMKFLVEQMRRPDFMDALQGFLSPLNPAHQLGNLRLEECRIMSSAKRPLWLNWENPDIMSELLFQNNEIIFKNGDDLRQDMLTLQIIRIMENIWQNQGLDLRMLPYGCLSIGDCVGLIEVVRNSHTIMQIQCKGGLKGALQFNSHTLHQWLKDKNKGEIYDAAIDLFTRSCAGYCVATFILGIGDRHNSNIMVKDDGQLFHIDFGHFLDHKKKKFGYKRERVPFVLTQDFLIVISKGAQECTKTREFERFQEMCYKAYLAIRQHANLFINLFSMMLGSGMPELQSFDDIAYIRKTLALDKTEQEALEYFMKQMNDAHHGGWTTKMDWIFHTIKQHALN

[6] = Inhibition of PI3K-mediated PI3K/Akt/mTOR pathway in human HCT116 cells assessed as reduction in Akt Ser473 phosphorylation at 10 uM incubated for 1 hr by Western blot method; assay type: cell-based; conditions: HCT-116
Method in brief: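 HCT-116 cells were seeded at 5 × 10⁵ per well and grown 16 h at 37 °C, then exposed to 10 µM for 1 h; vehicle control was 0.5% DMSO. Lysates were normalised by BCA, run on 10% SDS-PAGE, transferred to nitrocellulose and probed for AKT and p-Ser473 AKT, with β-actin as loading control. Detection was by chemiluminescence; bands were quantified densitometrically.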

HCT-116 [7] = test: Induction of apoptosis in human HCT116 cells assessed as early apoptotic cells level at 1 uM after 24 hrs by annexin V-FITC/propidium iodide staining based flow cytometry (reference value: 4.36%); assay type: functional
Method in brief: (§2)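 HCT-116 cells were seeded at 1.5 × 10⁵ per well, grown 24 h, then treated 24 h; vehicle control was 0.5% DMSO. Cells were stained with an Annexin V-FITC/PI kit and analysed by flow cytometry. Q4 = early apoptotic, Q2 = late apoptotic; apoptosis rate = Q2 + Q4. Means of three independent experiments.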

CCRF S-180 [8] = test: Antitumor activity against mouse S180 cells homografted in mouse assessed as reduction tumor weight at 30 mg/kg, po once daily for 8 days; assay type: functional; conditions: CCRF S-180, 192 h
Method in brief: (§3)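 Mice (19.6 g average) had 3 × 10⁶ S180 cells injected subcutaneously into the flank and were randomized into three groups of 8. From the next day they received compound in NMP/PEG400/H2O (1:8:1) orally once daily for 8 days, or solvent alone. Body weights were recorded daily. On Day 9 tumors and bodies were weighed and tumor-weight inhibitory ratios calculated.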

HCT-116 [9] = test: Induction of chromatin condensation in human HCT116 cells at 0. 1 to 10 uM after 24 hrs by Hoechst staining based fluorescent microscopy; assay type: functional, cell-based
Method in brief: (§4)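 HCT-116 cells (15,000 per well) were grown 24 h, then exposed to 0.1, 1 or 10 µM for 24 h; vehicle control was 0.5% DMSO. Cells were photographed under phase-contrast microscopy, then stained with Hoechst 33258 for 0.5 h at 37 °C, washed with PBS and viewed by fluorescence microscopy.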

HCT-116 [10] = test: Induction of apoptosis in human HCT116 cells at 1 uM after 24 hrs by annexin V-FITC/propidium iodide staining based flow cytometry; assay type: functional; method in brief: as §2
HCT-116 [11] = test: Induction of cellular morphological changes in human HCT116 cells assessed as induction of vacuolization at 1 and 10 uM after 24 hrs by Hoechst staining based phase contrast microscopy; assay type: functional, cell-based; method in brief: as §4
HCT-116 [12] = test: Induction of cell cycle arrest in human HCT116 cells assessed as accumulation at S phase at 3 uM after 24 hrs by propidium iodide staining based flow cytometry (reference value: 38.71%); assay type: functional
CCRF S-180 [13] = test: Antitumor activity against mouse S180 cells homografted in mouse assessed as reduction tumor weight at 15 mg/kg, po once daily for 8 days; assay type: functional; conditions: CCRF S-180, 192 h; method in brief: as §3
HCT-116 [14] = test: Induction of cell cycle arrest in human HCT116 cells assessed as accumulation at G0/G1 phase at 3 uM after 24 hrs by propidium iodide staining based flow cytometry (reference value: 48.31%); assay type: functional
HCT-116 [15] = test: Induction of apoptosis in human HCT116 cells assessed as early apoptotic cells level at 3 uM after 24 hrs by annexin V-FITC/propidium iodide staining based flow cytometry (reference value: 4.36%); assay type: functional; method in brief: as §2
Mus musculus [16] = test: Toxicity in mouse homografted with mouse S180 cells assessed as effect on body weight at 30 mg/kg, po once daily for 8 days; assay type: organism-based, CCRF S-180; parameters: dose 30 mg/kg, route oral; conditions: in vivo, 192 h; method in brief: as §3
Mus musculus [17] = test: Toxicity in mouse homografted with mouse S180 cells assessed as effect on body weight at 15 mg/kg, po once daily for 8 days; assay type: organism-based, CCRF S-180; parameters: dose 15 mg/kg, route oral; conditions: in vivo, 192 h; method in brief: as §3
HCT-116 [18] = test: Induction of apoptosis in human HCT116 cells at 3 uM after 24 hrs by annexin V-FITC/propidium iodide staining based flow cytometry; assay type: functional; method in brief: as §2
HCT-116 [19] = test: Induction of cell cycle arrest in human HCT116 cells assessed as accumulation at G2/M phase at 3 uM after 24 hrs by propidium iodide staining based flow cytometry (reference value: 12.98%); assay type: functional
HCT-116 [20] = test: Induction of cellular morphological changes in human HCT116 cells assessed as induction of cell shrinking at 1 and 10 uM after 24 hrs by Hoechst staining based phase contrast microscopy; assay type: functional; method in brief: as §4
HCT-116 [21] = test: Induction of nuclear fragmentation in human HCT116 cells at 0. 1 to 10 uM after 24 hrs by Hoechst staining based fluorescent microscopy; assay type: functional, cell-based; method in brief: as §4
HCT-116 [22] = test: Induction of cellular morphological changes in human HCT116 cells assessed as induction of fragmentation at 1 and 10 uM after 24 hrs by Hoechst staining based phase contrast microscopy; assay type: functional, cell-based; method in brief: as §4
HCT-116 [23] = test: Induction of apoptosis in human HCT116 cells assessed as late apoptotic cells level at 3 uM after 24 hrs by annexin V-FITC/propidium iodide staining based flow cytometry (reference value: 3.08%); assay type: functional; method in brief: as §2
HCT-116 [24] = test: Induction of apoptosis in human HCT116 cells assessed as late apoptotic cells level at 1 uM after 24 hrs by annexin V-FITC/propidium iodide staining based flow cytometry (reference value: 3.08%); assay type: functional; method in brief: as §2

SMILES: COc1cc(C(N)=O)cc(-c2nc(N3CCOCC3)c3cc(OC)c(OCC(=O)N4CCN(C)CC4)cc3n2)c1
IC50 (MCF7): 18700 nM
IC50 [2]: 9440 nM

SMILES: CNC(=O)COc1cc2nc(-c3cc(OC)cc(C(N)=O)c3)nc(N3CCOCC3)c2cc1OC
IC50 (MCF7): 14900 nM
IC50 [2]: 21700 nM

SMILES: COCCOc1cc2nc(-c3cc(OC)cc(C(N)=O)c3)nc(N3CCOCC3)c2cc1OCCOC
IC50 (MCF7): 7520 nM
IC50 [2]: 9040 nM

SMILES: COc1cc2nc(-c3ccc(OCc4ccccc4)c(C(N)=O)c3)nc(N3CCOCC3)c2cc1OC
IC50 (MCF7): 7900 nM
IC50 [2]: 5030 nM

SMILES: COc1cc(C(N)=O)cc(-c2nc(N3CCOCC3)c3cc(OC)c(OCC(=O)N4CCOCC4)cc3n2)c1
IC50 (MCF7): 24400 nM
IC50 [2]: 6480 nM

SMILES: COc1cc(C(N)=O)cc(-c2nc(N3CCOCC3)c3cc(OC)c(OCCN4CCCCC4)cc3n2)c1
IC50 (MCF7): 6380 nM
IC50 [2]: 1280 nM

These reach a lower IC50 (MCF7). Values come first.

IC50 (MCF7): 3490 nM
SMILES: COc1cc2nc(-c3cccc(NC(C)=O)c3)nc(N3CCOCC3)c2cc1OC
IC50 [2]: 1420 nM

IC50 (MCF7): 3440 nM
SMILES: COC(=O)c1cccc(-c2nc(N3CCOCC3)c3cc(OC)c(OC)cc3n2)c1
IC50 [2]: 1070 nM

IC50 (PI3K p110 beta/p85 alpha): 454 nM
IC50 (MCF7): 2640 nM
IC50 [3]: 260 nM
IC50 (A549): 17200 nM
IC50 [4]: 394 nM
IC50 [5]: 53 nM
SMILES: COc1cc2nc(-c3cc(O)cc(C(N)=O)c3)nc(N3CCOCC3)c2cc1OC
IC50 [1]: 1840 nM
IC50 [2]: 880 nM

IC50 (MCF7): 2140 nM
IC50 (A549): 26100 nM
SMILES: COc1cc2nc(-c3cccc(C(N)=O)c3)nc(N3CCOCC3)c2cc1OC
IC50 [1]: 1570 nM
IC50 [2]: 900 nM

IC50 (MCF7): 2030 nM
IC50 (A549): 4750 nM
SMILES: COc1cc2nc(-c3cc(C(N)=O)cc(C(F)(F)F)c3)nc(N3CCOCC3)c2cc1OC
IC50 [1]: 1190 nM
IC50 [2]: 710 nM

IC50 (MCF7): 1750 nM
IC50 (A549): 9220 nM
SMILES: COc1cc(C(N)=O)cc(-c2nc(N3CCOCC3)c3cc(OC)c(OC)cc3n2)c1
IC50 [1]: 1010 nM
IC50 [2]: 450 nM

IC50 (MCF7): 1090 nM
IC50 (A549): 2280 nM
SMILES: CS(=O)(=O)N1CCN(Cc2cc3nc(-c4cccc5[nH]ncc45)nc(N4CCOCC4)c3s2)CC1 [PICTILISIB]
inhibition [6]: Active
IC50 [1]: 1240 nM
IC50 [2]: 370 nM

IC50 (PI3K p110 beta/p85 alpha): 128 nM
IC50 (MCF7): 1090 nM
IC50 [3]: 330 nM
IC50 (A549): 1680 nM
IC50 [4]: 465 nM
IC50 [5]: 96 nM
SMILES: COc1cc2nc(-c3cc(OC(F)(F)F)cc(C(N)=O)c3)nc(N3CCOCC3)c2cc1OC
Activity (HCT-116 [7]): 11.5%
inhibition in vivo at 30 mg/kg (CCRF S-180 [8]): 64.2%
inhibition [6]: Active
Activity (HCT-116 [9]): Active
Activity (HCT-116 [10]): 22.7%
Activity (HCT-116 [11]): Active
Activity (HCT-116 [12]): 20.11%
inhibition in vivo at 15 mg/kg (CCRF S-180 [13]): 49.3%
Activity (HCT-116 [14]): 56.69%
Activity (HCT-116 [15]): 16.25%
Activity (Mus musculus [16]): Non-toxic
Activity (Mus musculus [17]): Non-toxic
Activity (HCT-116 [18]): 27.3%
Activity (HCT-116 [19]): 23.19%
Activity (HCT-116 [20]): Active
Activity (HCT-116 [21]): Active
IC50 [1]: 600 nM
Activity (HCT-116 [22]): Active
IC50 [2]: 300 nM
Activity (HCT-116 [23]): 7.59%
Activity (HCT-116 [24]): 6.76%

IC50 (MCF7): 1010 nM
IC50 (A549): 9370 nM
SMILES: COc1cc(C(N)=O)cc(-c2nc(N3CCOCC3)c3cc(OC)c(OCCN4CCCC4)cc3n2)c1
IC50 [1]: 2450 nM
IC50 [2]: 810 nM
